Entries after “also recorded” stand apart in the source; their conditions may differ. Structures can show the parent of a compound that is named as a salt. Where two headings read alike, the source gives them in different places.
Columns and labels:
HBV [1] = conditions: for S.I. with Anti-HBV (CC50/IC50): HepG2 2.2.15 cells
HBV [2] = experiment: microbe, parasite or virus in culture; conditions: Hepatitis B virus, HepG2 2.2.15, 288 h, read-out: IC50 against Anti-HBV
[3] = Cytotoxicity in MT-4 cells; format: cell-based; conditions: human
in vitro = format: cell-based; conditions: human
[4] = test system: HBVETV-R^L180M/S202G/M204V; experiment: Southern blot assay, Huh-7 cells transfected with ETV-resistant HBV plasmid; format: cell-based; conditions: Hepatitis B virus, Huh-7, read-out: IC50 against HBVETV-R^L180M/S202G/M204V
How it was run: (§1)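 Huh-7 cells were transfected with the HBV variant-containing plasmid and cultured with a range of test compound concentrations. Core-associated HBV DNA was extracted and detected by Southern blot hybridization. IC50 was calculated from the change in signal density, generally averaged over two experiments. The fold change was taken relative to the IC50 against wild-type HBV plasmid.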

[5] = Serum human albumin and body weight monitoring of treated HBV-infected mice; format: in vivo; conditions: 0.02 mg/kg/day; for serum human albumin (h-albumin) levels: HBV^WT-infected mice; for body weights: treated mice, 14 days
[6] = format: in vivo; conditions: hu-liver-chimeric mice, 14-day administration
HBV^WT [7] = experiment: HBV^WT viremia in hu-liver-chimeric-uPA+/+/SCID+/+ mice; format: in vivo; conditions: 0.02 mg/kg/day oral, 14 days; for greatest magnitude of serum HBV-DNA level reduction: HBV^WT-infected mice
HBVADV-R^A181T/N236T = experiment: Southern blot assay, Huh-7 cells transfected with ADV-resistant HBV plasmid; format: cell-based; conditions: Hepatitis B virus, Huh-7, read-out: IC50 against HBVADV-R^A181T/N236T
How it was run: as §1

[8] = test system: HBVETV-R^L180M/S202G/M204V; experiment: HBVETV-R viremia in hu-liver-chimeric-uPA+/+/SCID+/+ mice; format: in vivo; conditions: for effect on HBVETV-R^L180M/S202G/M204V viremia: 0.02 mg/kg/day oral once daily; for effect on HBVETV-R^L180M/S202G/M204V viremia / greatest magnitude of viremia reduction: 14 days; for greatest magnitude of viremia reduction: HBVETV-R-infected mice, 0.02 mg/kg/day oral, average of two mice; for difference in viremia reduction magnitude between HBV^WT and HBVETV-R^L180M/S202G/M204V: mouse model
How it was run: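 Human-liver-chimeric uPA+/+/SCID+/+ mice (SCID, uPA-transgenic, liver partly repopulated with human hepatocytes) were inoculated with the HBV variant. Dosing began 8 weeks later, once daily at 0.02 mg/kg/day for 14 days. Serum viremia was followed as log10 copies/ml change from baseline, along with serum human albumin and body weight per mouse. Livers were examined histologically at the end of dosing.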

HIV-2 strains = experiment: Activity against HIV-2 strains; format: cell-based; conditions: Table S1
HBV^WT [9] = experiment: Southern blot assay, Huh-7 cells transfected with pHBV^WT; format: cell-based; conditions: Hepatitis B virus
HepG2 cells = format: cell-based; conditions: up to 100 μM; for mtDNA synthesis / mtDNA levels / L-lactate levels in culture medium: 12 days culture; for mtDNA synthesis / mtDNA levels: real-time mtDNA-PCR; for viable cell numbers (MTT assay): day 5 of culture
[10] = cited from earlier work
HIV-1 = conditions: read-out: in vitro anti-HIV-1 IC90 concentration; cited from earlier work
[11] = intraperitoneal administration 20 mg/kg; cited from earlier work
[12] = Huh-7, read-out: IC50 against HBV^WT
[13] = Huh-7, read-out: IC50 against HBV^WT (Southern blot)

| Structure (SMILES) | S.I. with Anti-HBV (CC50/IC50) (HBV [1]) | IC50 (HBV [2]) | CC50 [3] | CC50 (in vitro) | S.I. with Anti-HIV-1 (CC50/IC50) (HIV-1NL4-3; MT-4 cells) | also measured |
| --- | --- | --- | --- | --- | --- | --- |
| Nc1ccn([C@@H]2CS[C@H](CO)O2)c(=O)n1 [3TC, lamivudine] | > 3,300 | 30 ± 10 nM | > 100 µM | > 100 µM | > 340 |  |
| N#C[C@]1(CO)O[C@@H](n2cnc3c(=O)[nH]c(N)nc32)C[C@@H]1O [CdG, 4′-C-cyano-2′-deoxyguanosine] | 8,000 | 0.4 ± 0.1 nM | 2.8 ± 0.9 µM | 3.2 ± 0.7 µM | 7,000 | IC50 [4]: 40 ± 30 nM; serum human albumin (h-albumin) levels [5]: moderately decreased h-albumin levels; body weights [5]: no significant difference in body weights; liver toxicity [6]: no significant liver toxicity or general toxicity; effect on HBV^WT viremia (HBV^WT [7]): significantly blocked the replication of HBV; greatest magnitude of serum HBV-DNA level reduction (HBV^WT [7]): -2.7 log10 copies/ml; IC50 (HBVADV-R^A181T/N236T): 40 ± 20 nM; effect on HBVETV-R^L180M/S202G/M204V viremia [8]: significant level of viremia reduction by day 7; greatest magnitude of viremia reduction [8]: -1.2 log10 copies/ml; difference in viremia reduction magnitude between HBV^WT and HBVETV-R^L180M/S202G/M204V [8]: 30 fold; activity against HIV-2 strains (HIV-2 strains): potent activity against HIV-2 strains; IC50 (HBV^WT [9]; [12]): 10 ± 2 nM; IC50 (HBV^WT [9]; [13]): 9.8 nM; mtDNA synthesis / mtDNA levels (HepG2 cells): significantly lowered the levels of mtDNA; L-lactate levels in culture medium (HepG2 cells): severely lowered the levels of L-lactate and viable cell numbers; viable cell numbers (MTT assay) (HepG2 cells): severely lowered the levels of L-lactate and viable cell numbers |
| Nc1ccn([C@H]2CC[C@@H](CO)O2)c(=O)n1 [ddC, 2′,3′-dideoxycytidine] | > 130 | 750 ± 120 nM |  | > 100 µM | > 300 | CC50 ([3]; MT-4 cells): > 100 µM; mtDNA synthesis / mtDNA levels (HepG2 cells): significantly decreased mtDNA synthesis at 1 μM and beyond; L-lactate levels in culture medium (HepG2 cells): without causing any significant decrease in L-lactate amounts or viable cell numbers; viable cell numbers (MTT assay) (HepG2 cells): without causing any significant decrease in L-lactate amounts or viable cell numbers |
| Cc1cn([C@H]2C[C@H](N=[N+]=[N-])[C@@H](CO)O2)c(=O)[nH]c1=O [AZT, 3′-azido-3′-deoxythymidine] |  | > 100000 nM | 30.5 ± 3.1 µM | > 100 µM | 1,020 |  |
| OC[C@@H]1CC[C@H](n2cnc3c(O)ncnc32)O1 [ddI, 2′,3′-dideoxyinosine] |  | 3700 ± 700 nM | > 100 µM | > 100 µM |  |  |
| C#C[C@@]1(CO)C=C[C@H](n2cc(C)c(=O)[nH]c2=O)O1 [Ed4T, 2′,3′-didehydro-3′-deoxy-4′-ethynylthymidine] |  | > 100000 nM | > 100 µM | > 100 µM | > 380 |  |
| Nc1nc(NC2CC2)c2ncn([C@H]3C=C[C@@H](CO)C3)c2n1 [ABC, abacavir] | > 26 | 3900 ± 1000 nM | > 100 µM | > 100 µM | > 170 |  |
| C#C[C@]1(COP(=O)(O)OP(=O)(O)OP(=O)(O)O)O[C@@H](n2cnc3c(N)nc(F)nc32)C[C@@H]1O [EFdA-TP] |  |  |  |  |  | half-life [10]: ≥ 17 h |
| C=C1[C@H](CO)[C@@H](O)C[C@@H]1n1cnc2c(=O)[nH]c(N)nc21 [ETV, entecavir] | > 140,000 | 0.7 ± 0.2 nM | 39.1 ± 8.7 µM | > 100 µM | 38 | IC50 [4]: > 1000 nM; number of HBV copies in HepG2 2.2.15 cells (HBV [1]; at 100 nM, 12-day culture, cells alone 9.0 × 10^5 copies/well): ~ 0.9 × 10^5 copies/well; serum human albumin (h-albumin) levels [5]: comparable decrease of h-albumin levels; body weights [5]: no significant difference in body weights; effect on HBV^WT viremia (HBV^WT [7]): viremia levels significantly went down; IC50 (HBVADV-R^A181T/N236T): 180 nM; effect on HBVETV-R^L180M/S202G/M204V viremia [8]: completely failed to reduce; also recorded: essentially no reduction; IC50 (HBV^WT [9]; [12]): 14 ± 8 nM; IC50 (HBV^WT [9]; [13]): 14.1 nM; mtDNA synthesis / mtDNA levels (HepG2 cells): no reduction of mtDNA synthesis was observed; L-lactate levels in culture medium (HepG2 cells): no L-lactate level changes were identified; viable cell numbers (MTT assay) (HepG2 cells): slight and moderate decreases in the cell viability |
| CC(C)OC(=O)OCOP(=O)(CO[C@H](C)Cn1cnc2c(N)ncnc21)OCOC(=O)OC(C)C [TDF, tenofovir disoproxil fumarate] | > 2,500 | 40 ± 10 nM |  | > 100 µM | 70 | CC50 ([3]; MT-4 cells): 40.4 ± 11.3 µM |
| C#C[C@]1(CO)O[C@@H](n2cnc3c(N)nc(F)nc32)C[C@@H]1O [EFdA, 4′-ethynyl-2-fluoro-2′-deoxyadenosine] | > 630 | 160 ± 30 nM | 19.2 ± 5.9 µM | > 100 µM | 64,000 | IC90 (HIV-1): ~5 nM; maximal concentration [11]: 4 µg/mL; time of maximal concentration [11]: 30 min |
| Cc1cn([C@H]2C=C[C@@H](CO)O2)c(=O)[nH]c1=O [d4T, 2′,3′-didehydro-3′-deoxythymidine] |  | > 100000 nM | > 100 µM | > 100 µM |  | S.I. with Anti-HIV-1 (CC50/IC50) (HIV-1NL4-3): > 150 |
| N#C[C@]1(CO)O[C@@H](n2cnc3c(N)nc(N)nc32)C[C@@H]1O [CAdA, 4′-C-cyano-2-amino-2′-deoxyadenosine] | 9,500 | 0.4 ± 0.2 nM | 3.5 ± 1.2 µM | 3.8 ± 1 µM | 8,750 | IC50 [4]: 70 ± 10 nM; serum human albumin (h-albumin) levels [5]: moderately decreased h-albumin levels; body weights [5]: no significant difference in body weights; effect on HBV^WT viremia (HBV^WT [7]): significantly blocked the replication of HBV; greatest magnitude of serum HBV-DNA level reduction (HBV^WT [7]): -2.9 log10 copies/ml; IC50 (HBVADV-R^A181T/N236T): 90 ± 70 nM; effect on HBVETV-R^L180M/S202G/M204V viremia [8]: significant level of viremia reduction by day 7; greatest magnitude of viremia reduction [8]: -1.4 log10 copies/ml; difference in viremia reduction magnitude between HBV^WT and HBVETV-R^L180M/S202G/M204V [8]: 30 fold; activity against HIV-2 strains (HIV-2 strains): potent activity against HIV-2 strains; IC50 (HBV^WT [9]; [12]): 7 ± 10 nM; IC50 (HBV^WT [9]; [13]): 7.2 nM; mtDNA synthesis / mtDNA levels (HepG2 cells): significantly lowered the levels of mtDNA; L-lactate levels in culture medium (HepG2 cells): severely lowered the levels of L-lactate and viable cell numbers; viable cell numbers (MTT assay) (HepG2 cells): severely lowered the levels of L-lactate and viable cell numbers |
| Cc1cn([C@@H]2C[C@@H](O)[C@H](CO)O2)c(=O)[nH]c1=O [LdT, telbivudine] | > 14,000 | 7 ± 1 nM | > 100 µM | > 100 µM |  |  |

Source: PMC4589464 (Hepatology (Baltimore, Md.), 2015)
